Our source for the IC50, Activity and Ki values is ChEMBL document CHEMBL1143981, “Exploring the potential of 3'-O-carboxy esters of thymidine as inhibitors of ribonuclease A and angiogenin” (Bioorg Med Chem, 2008).

Structures are written as SMILES. Calls of active or inactive are those of the source. The rule behind the calls is not given here.

Molecular target in one test: not listed separately
The experiment in a line: Inhibition of RNase A by precipitation assay. In a few lines: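 Yeast tRNA substrate (0.1 mg) in 0.1 M Tris–HCl, pH 7.5, with 5 mM EDTA and 10 µg HSA, 50 µl final. Enzyme (0.2 µM solution) was preincubated with inhibitor (225 µM solution) before addition. Reaction ran at 37 °C for 30 min. It was quenched with ice-cold 1.14 N perchloric acid containing 6 mM uranyl acetate, held on ice 30 min, then centrifuged at 4 °C.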
What is called IC50 is the concentration that gives 50% inhibition. Higher therefore signals a need for much substance. Take `Nc1ccn([C@@H]2O[C@H](CO)[C@@H](OP(=O)(O)O)[C@H]2O)c(=O)n1`: the IC50 turned out to be 312 µM.
Take `CC(=O)O[C@H]1C[C@H](n2cc(C)c(=O)[nH]c2=O)O[C@@H]1CO`: the midpoint of inhibition, the IC50, lay at 197 µM.
Take `Cc1cn([C@H]2C[C@H](OP(=O)(O)O)[C@@H](CO)O2)c(=O)[nH]c1=O`: the IC50 was determined as 167 µM.
Compound `Cc1cn([C@H]2C[C@H](OC(=O)c3ccccc3)[C@@H](CO)O2)c(=O)[nH]c1=O` registered an IC50 of 341 µM.

Another test deals with T1, Ribonuclease pancreatic (Homo sapiens) (UniProt P07998).
T1 sequence (whole entry): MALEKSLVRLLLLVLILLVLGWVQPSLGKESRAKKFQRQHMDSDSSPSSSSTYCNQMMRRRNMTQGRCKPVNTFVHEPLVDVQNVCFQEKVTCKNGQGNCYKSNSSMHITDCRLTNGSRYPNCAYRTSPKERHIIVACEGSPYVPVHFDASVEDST
Kind of test: Inhibition of RNase A assessed as tRNA degradation by agarose-gel based assay. In a few lines:
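RNase A (0.66 µM solution) was preincubated 6 h with 1.5 mM inhibitor solution, 50 µl total. An aliquot was then mixed with yeast tRNA (5.0 mg/ml, freshly dissolved in RNase-free water) for 30 min. Samples ran on 1.1% agarose, and undegraded tRNA was visualized by ethidium bromide staining under UV.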
On to `Nc1ccn([C@@H]2O[C@H](CO)[C@@H](OP(=O)(O)O)[C@H]2O)c(=O)n1`, for which the outcome was Active.
Still for that read-out and setting: under `CC(=O)O[C@H]1C[C@H](n2cc(C)c(=O)[nH]c2=O)O[C@@H]1CO` stands “Active”; under `Cc1cn([C@H]2C[C@H](OC(=O)c3ccccc3)[C@@H](CO)O2)c(=O)[nH]c1=O`, “Active”.

A further test deals with Ribonuclease pancreatic. The experiment in a line: Activity at RNase A. In a few lines:
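Spectrophotometric kinetics with 2',3'-cCMP substrate in oligo(vinylsulfonic acid)-free 0.1 M Mes–NaOH, pH 6.0, with 0.1 M NaCl. RNase A was at 10 µM. Substrate ranged 0.14–0.28 mM with inhibitor 0–6.7 µM, or 0.13–0.25 mM with inhibitor 0–62 µM, depending on compound. Inhibition constants came from initial velocities via Eadie–Hofstee plots (V vs V/[S]), using the slopes.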
One may read the Ki as the dissociation constant of the complex between target and ligand, obtained from inhibition or displacement. The compound `Nc1ccn([C@@H]2O[C@H](CO)[C@@H](OP(=O)(O)O)[C@H]2O)c(=O)n1` had a Ki of 103 µM.
Still for that read-out and setting: under `CC(=O)O[C@H]1C[C@H](n2cc(C)c(=O)[nH]c2=O)O[C@@H]1CO` stands 42 µM; under `Cc1cn([C@H]2C[C@H](OP(=O)(O)O)[C@@H](CO)O2)c(=O)[nH]c1=O`, 13.2 µM; under `Cc1cn([C@H]2C[C@H](OC(=O)c3ccccc3)[C@@H](CO)O2)c(=O)[nH]c1=O`, 95 µM.
